By IC50 is commonly meant the concentration needed to halve the response being measured.

A short description of data set [1]: Binding towards monkey plasma protein at 10 uM. The settings on record: cercopithecidae. Format: ADME, cell-free. The method in brief: (§1)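 Test compound incubated at 10 or 100 μM with plasma from mouse, rat, monkey, dog and human. The filtrate was analysed, and binding was expressed as percent bound at each concentration.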
A short description of data set [2]: Binding towards monkey plasma protein at 100 uM. Format: ADME, cell-free. The settings on record: cercopithecidae. The method in brief:
as §1

Data set [3] is described as follows: Binding towards human plasma protein at 10 uM. The format is ADME, cell-free. The method in brief: as §1
Data set [4] is described as follows: Binding towards human plasma protein at 100 uM. Format: ADME, cell-free. The method in brief:
as §1

Data set [5] is filed under the species Canis familiaris. As to the kind of experiment: Plasma protein binding towards dog plasma at 10 uM. Format: ADME, Canis lupus familiaris. The method in brief: as §1
For data set [6], the species on record is Mus musculus. The data set is described as follows: Binding towards mouse plasma protein at 100 uM. Format: ADME. The essentials:
as §1

The species named for data set [7] is Rattus norvegicus. As to the kind of experiment: Binding towards rat plasma protein at 10 uM. The format is ADME. The method in brief: as §1
Data set [8] is filed under the species Rattus norvegicus. The data set is described as follows: Binding towards rat plasma protein at 100 uM. The format is ADME. The essentials: as §1
Data set [9] has as its target Cytochrome P450 2C19 (Homo sapiens, UniProt P33261). The data set is described as follows: Inhibition of Cytochrome P450 2C19. Format: ADME.
The target of data set [10] is Cathepsin B (Homo sapiens, UniProt P07858). The data set is described as follows: Inhibitory activity against Cathepsin B.
For data set [11], the target named is Cytochrome P450 2C9 (Homo sapiens, UniProt P11712). The data set is described as follows: Inhibition of Cytochrome P450 2C9. Format: ADME.
Data set [12] deals with Coagulation factor X (Homo sapiens, UniProt P00742). The data set is described as follows: Inhibitory activity against Coagulation factor X.
Data set [13] concerns the target T1, Coagulation factor VII (Homo sapiens, UniProt P08709).
T1 sequence (P08709 whole entry): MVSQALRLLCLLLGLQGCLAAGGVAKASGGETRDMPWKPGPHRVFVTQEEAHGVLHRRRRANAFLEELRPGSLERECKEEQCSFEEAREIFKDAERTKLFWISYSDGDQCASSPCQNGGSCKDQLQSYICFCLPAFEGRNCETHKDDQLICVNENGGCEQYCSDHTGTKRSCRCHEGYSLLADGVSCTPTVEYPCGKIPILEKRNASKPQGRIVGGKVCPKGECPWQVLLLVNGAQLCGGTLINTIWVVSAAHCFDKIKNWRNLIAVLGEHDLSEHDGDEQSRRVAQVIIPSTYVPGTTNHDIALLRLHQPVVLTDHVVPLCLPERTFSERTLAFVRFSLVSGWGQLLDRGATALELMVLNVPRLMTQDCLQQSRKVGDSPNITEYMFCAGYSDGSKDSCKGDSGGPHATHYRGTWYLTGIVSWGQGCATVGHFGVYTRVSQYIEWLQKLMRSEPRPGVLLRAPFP
As to the kind of experiment: Inhibitory activity against coagulation factor VII.

Data set [14] addresses Chymotrypsinogen A (Bos taurus, UniProt P00766). As to the kind of experiment: Inhibitory activity against Chymotrypsinogen.
For data set [15], the target named is T2, Cytochrome P450 3A4 (Homo sapiens, UniProt P08684). As to the kind of experiment: Inhibition of Cytochrome P450 3A4 as BFC substrate. Format: ADME.
Data set [16] has as its target T2, Cytochrome P450 3A4. The data set is described as follows: Inhibition of Cytochrome P450 3A4 as BQ substrate. Format: ADME.
The target of data set [17] is Cytochrome P450 2D6 (Homo sapiens, UniProt P10635). The data set is described as follows: Inhibition of Cytochrome P450 2D6. The format is ADME.
Data set [18] concerns the target T3, Caspase-1 (Homo sapiens, UniProt P29466).
T3 sequence (P29466 whole entry): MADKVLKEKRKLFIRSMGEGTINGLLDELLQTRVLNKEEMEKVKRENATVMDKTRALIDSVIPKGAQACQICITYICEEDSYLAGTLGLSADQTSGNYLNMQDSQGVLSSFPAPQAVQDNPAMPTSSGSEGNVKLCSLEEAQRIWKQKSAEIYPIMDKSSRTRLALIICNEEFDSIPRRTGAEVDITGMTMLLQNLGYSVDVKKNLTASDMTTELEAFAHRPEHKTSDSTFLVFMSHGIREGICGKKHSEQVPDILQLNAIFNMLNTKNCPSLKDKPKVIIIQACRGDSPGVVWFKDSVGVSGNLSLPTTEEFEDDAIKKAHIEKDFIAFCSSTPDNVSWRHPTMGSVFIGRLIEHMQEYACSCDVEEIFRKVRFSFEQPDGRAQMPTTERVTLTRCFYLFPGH
The data set is described as follows: Inhibitory activity against interleukin 1-beta converting enzyme (IL-1 beta converting enzyme).

Data set [19] is described as follows: The compound was tested for toxicity using human neuroblastoma SY5Y cells. The format is cell-based. The method in brief: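 Cytotoxicity was assessed in cultured human neuroblastoma SY5Y cells, alongside rat cerebellar granule neurons.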
Data set [20] deals with Proteasome. The data set is described as follows: Inhibitory activity against proteasome. Format: subcellular.
For data set [21], the target named is Serine protease 1 (Homo sapiens, UniProt P07477). The data set is described as follows: Inhibitory activity against trypsin.
Data set [22] addresses Prothrombin (Homo sapiens, UniProt P00734). The data set is described as follows: Inhibitory activity against thrombin.
For data set [23], the species on record is Canis familiaris. As to the kind of experiment: Plasma protein binding towards dog plasma at 100 uM. Format: ADME, Canis lupus familiaris. The method in brief:
as §1

The species named for data set [24] is Mus musculus. As to the kind of experiment: Binding towards mouse plasma protein at 10 uM. Format: ADME. The essentials: as §1

T2 sequence (P08684 whole entry): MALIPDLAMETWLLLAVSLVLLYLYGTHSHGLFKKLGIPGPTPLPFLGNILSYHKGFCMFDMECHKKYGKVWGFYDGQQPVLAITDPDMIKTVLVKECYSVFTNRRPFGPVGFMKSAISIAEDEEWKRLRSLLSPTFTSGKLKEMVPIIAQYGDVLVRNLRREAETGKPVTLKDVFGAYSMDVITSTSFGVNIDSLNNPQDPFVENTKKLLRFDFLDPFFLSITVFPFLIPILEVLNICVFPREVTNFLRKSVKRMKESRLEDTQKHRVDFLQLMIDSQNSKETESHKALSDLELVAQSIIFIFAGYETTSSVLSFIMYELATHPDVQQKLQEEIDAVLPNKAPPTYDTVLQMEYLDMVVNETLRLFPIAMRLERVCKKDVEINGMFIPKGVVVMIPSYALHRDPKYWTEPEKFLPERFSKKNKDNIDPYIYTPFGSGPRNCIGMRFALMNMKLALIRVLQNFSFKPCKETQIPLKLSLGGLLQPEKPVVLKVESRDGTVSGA
Coagulation factor X, sequence (P00742 41-179 limits assumed): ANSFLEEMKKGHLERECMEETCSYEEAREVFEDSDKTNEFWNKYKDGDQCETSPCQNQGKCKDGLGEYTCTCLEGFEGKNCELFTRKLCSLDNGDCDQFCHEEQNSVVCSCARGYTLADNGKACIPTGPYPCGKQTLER
Coagulation factor X, sequence (P00742 235-488 limits assumed): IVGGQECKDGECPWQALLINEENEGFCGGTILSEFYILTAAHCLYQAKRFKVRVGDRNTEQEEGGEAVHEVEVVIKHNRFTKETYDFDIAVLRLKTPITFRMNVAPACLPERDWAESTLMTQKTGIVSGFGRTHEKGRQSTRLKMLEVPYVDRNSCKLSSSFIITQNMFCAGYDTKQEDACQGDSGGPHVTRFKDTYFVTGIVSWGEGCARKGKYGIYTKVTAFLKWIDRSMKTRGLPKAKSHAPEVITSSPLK
Cytochrome P450 2C19, sequence (P33261 whole entry): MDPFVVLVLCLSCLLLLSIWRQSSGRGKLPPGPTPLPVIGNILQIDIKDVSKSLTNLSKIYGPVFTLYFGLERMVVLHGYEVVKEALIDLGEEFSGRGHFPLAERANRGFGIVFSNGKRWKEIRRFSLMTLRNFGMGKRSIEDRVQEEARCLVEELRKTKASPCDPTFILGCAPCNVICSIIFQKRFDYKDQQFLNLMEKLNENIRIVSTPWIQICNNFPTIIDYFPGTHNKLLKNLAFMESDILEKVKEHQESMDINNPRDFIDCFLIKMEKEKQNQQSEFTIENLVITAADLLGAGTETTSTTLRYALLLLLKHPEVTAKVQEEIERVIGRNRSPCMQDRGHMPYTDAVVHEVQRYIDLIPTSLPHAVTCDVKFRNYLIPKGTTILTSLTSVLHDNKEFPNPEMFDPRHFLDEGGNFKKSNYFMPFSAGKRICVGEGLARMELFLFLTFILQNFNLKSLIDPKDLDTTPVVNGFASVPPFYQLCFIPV
Serine protease 1, sequence (P07477 whole entry): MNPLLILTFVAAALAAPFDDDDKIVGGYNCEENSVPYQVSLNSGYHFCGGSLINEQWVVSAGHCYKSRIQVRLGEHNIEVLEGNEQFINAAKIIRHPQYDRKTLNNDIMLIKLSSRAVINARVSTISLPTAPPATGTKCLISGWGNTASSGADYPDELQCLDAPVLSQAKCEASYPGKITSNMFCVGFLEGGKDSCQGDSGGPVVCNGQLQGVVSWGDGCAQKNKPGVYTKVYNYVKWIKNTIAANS
Cytochrome P450 2C9, sequence (P11712 whole entry): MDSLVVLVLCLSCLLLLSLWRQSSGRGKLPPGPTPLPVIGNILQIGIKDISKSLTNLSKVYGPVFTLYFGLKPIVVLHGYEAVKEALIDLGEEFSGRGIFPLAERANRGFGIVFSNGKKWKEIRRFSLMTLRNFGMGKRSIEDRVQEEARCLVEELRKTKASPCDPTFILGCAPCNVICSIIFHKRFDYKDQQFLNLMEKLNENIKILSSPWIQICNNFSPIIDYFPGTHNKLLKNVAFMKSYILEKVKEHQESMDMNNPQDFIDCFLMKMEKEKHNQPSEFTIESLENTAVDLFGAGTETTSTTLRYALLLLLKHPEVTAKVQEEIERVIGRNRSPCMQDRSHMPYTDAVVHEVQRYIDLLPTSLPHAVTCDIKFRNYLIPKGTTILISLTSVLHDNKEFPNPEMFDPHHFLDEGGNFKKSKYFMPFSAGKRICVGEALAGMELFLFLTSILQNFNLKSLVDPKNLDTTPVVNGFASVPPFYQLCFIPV
Cytochrome P450 2D6, sequence (P10635 whole entry): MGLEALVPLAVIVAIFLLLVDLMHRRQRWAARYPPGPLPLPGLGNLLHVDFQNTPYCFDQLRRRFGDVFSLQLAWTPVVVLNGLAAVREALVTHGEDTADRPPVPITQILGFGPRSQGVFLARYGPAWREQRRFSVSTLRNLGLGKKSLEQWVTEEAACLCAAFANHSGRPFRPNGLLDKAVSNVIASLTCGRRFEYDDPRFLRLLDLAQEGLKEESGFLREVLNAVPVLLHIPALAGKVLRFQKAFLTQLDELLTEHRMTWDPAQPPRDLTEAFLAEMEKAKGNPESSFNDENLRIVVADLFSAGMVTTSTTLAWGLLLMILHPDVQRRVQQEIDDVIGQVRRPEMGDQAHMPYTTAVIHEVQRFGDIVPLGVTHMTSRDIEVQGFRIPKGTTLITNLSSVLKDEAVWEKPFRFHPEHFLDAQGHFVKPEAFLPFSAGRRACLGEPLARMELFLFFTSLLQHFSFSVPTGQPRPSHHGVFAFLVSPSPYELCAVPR

With `CC(C)C[C@H](C=O)NC(=O)[C@@H](NS(=O)(=O)c1ccc(F)cc1)C(C)C`, the Binding in data set [1] came to 95.1%; in data set [2], 90.5%; in data set [3] it was 95.4%; in data set [4], 91.6%; in data set [5], 75.8%; in data set [6], 90.2%. The Binding in data set [7] came to 89.9%; in data set [8], 85.4%; in data set [23] it was 66.8%; in data set [24], 89.9%. The half-inhibitory concentration (IC50) in [9] was 177 µM; in data set [10], 0.015 µM; in data set [11], 492 µM; in data set [12] it was > 60 µM; in data set [13] it was > 100 µM; in data set [14], > 200 µM. Also, the IC50 in data set [15] was 81 µM; in [16], 531 µM; in data set [17], 291 µM; in data set [18], > 100 µM; in [20], > 200 µM; in data set [21], > 100 µM. The IC50 in data set [22] is > 100 µM. In data set [19], the CC50 is > 1000 µM.

For the compound `CC(C)C[C@H](C=O)NC(=O)[C@@H](NS(=O)(=O)c1ccc2ccccc2c1)C(C)C`, the CC50 in data set [19] (read-out: LD50 (the source's name)) worked out at 9.8 µM.

(Values after ChEMBL document CHEMBL1145779, “Structure-activity relationship study and drug profile of N-(4-fluorophenylsulfonyl)-L-valyl-L-leucinal (SJA6017) as a potent calpain inhibitor” (J Med Chem, 2003).)
